Results gathered from unrelated publications.
Protocols differ between the studies behind these lines.

CC1(CN)CCN(c2cnc3c(Sc4ccncc4Cl)n[nH]c3n2)CC1  AUC (male Sprague-Dawley rat, plasma; intravenous, 2 mg/kg): 151 ng·h/mL
O=C1c2ccncc2C(=O)c2c1[nH]c1ccccc21  AUC(0-inf) (rat, plasma; intravenous, 5 mg/kg, single dose): 8.58 µM·h
CC(=Nc1ccc(N=Cc2cnccn2)cc1)N(C)C  AUC(0-t) (male Sprague-Dawley rat, plasma; oral, 200 mg/kg): 305 ng·h/mL
C=C(F)C(=O)N1CCN(c2nc(OC[C@@H]3CCCN3C)nc3c2CCN(c2cccc4cccc(Cl)c24)C3)C[C@@H]1CC#N  AUC(0-t) (male Sprague-Dawley rat, plasma; intravenous, 5 mg/kg): 1860 ng·h/mL
N#C[C@@]12C[C@@H]1[C@@H](n1cnc3c(N[C@@H](C4CCC4)C4CC4)nc(I)nc31)[C@H](O)[C@@H]2O  AUC(0-inf) (male Wistar rat, plasma; oral, 1 mg/kg): 19.2 ng·h/mL
C[C@H]1[C@@H](O)O[C@@H]2O[C@@]3(C)CC[C@H]4[C@H](C)CC[C@@H]1[C@@]24OO3  AUC(0-inf) (Sprague-Dawley rat, plasma; oral, 10 mg/kg): 205 ng·h/mL
O=C(C=Cc1ccccc1)Nc1cc(-c2ccnc(N3CCC(O)CC3)c2)ccn1  AUC(0-inf) (female Sprague-Dawley rat, plasma; oral, 50 mg/kg): 1400 ng·h/mL
O=C1CC[C@H](N2Cc3cc(N4CCN(CC5CCN(c6ccc([C@@H]7c8ccc(O)cc8CC[C@@H]7c7ccccc7)cc6)CC5)CC4)ccc3C2=O)C(=O)N1  AUC(0-t) (female Sprague-Dawley rat, plasma; oral, 20 mg/kg, fasted): 11000 ng·h/mL
COc1ccc2cc3n(c(=O)c2c1OC)CCc1cc2c(cc1-3)OCO2  AUC(0-t) (male Sprague-Dawley rat, blood; oral, 50 mg/kg): 701 ng·h/mL
